Consider two molecules from ChEMBL document CHEMBL4196175, “First SAR Study for Overriding NRAS Mutant Driven Acute Myeloid Leukemia” (J Med Chem, 2018).

The target in test [1] is Tyrosine-protein kinase Blk (Homo sapiens) (UniProt P51451). Nature of the test: Inhibition of human BLK at 1 uM relative to control.
Test [2] deals with OCI-AML-3. Nature of the test: Induction of apoptosis in human OCI-AML3 cells harboring NRAS Q61L mutant assessed as increase in apoptotic cells at 1 uM after 24 hrs by annexin V/propidium iodide staining based FACS analysis relative to control. In kind it is functional. The method in brief:
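Apoptosis scored by flow cytometry after FITC-annexin V/propidium iodide dual staining following 24 h exposure, at 1 µM or a range of indicated concentrations; three independent experiments, mean with SD, one-way ANOVA.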

In test [3] the test system is OCI-AML-3. Nature of the test: Induction of apoptosis in human OCI-AML3 cells harboring NRAS Q61L mutant assessed as decrease in bcl2 levels at 1 uM after 24 hrs by Western blot analysis. In kind it is functional, cell-based. The method in brief:
(§1)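 Cells treated 24 h with indicated concentrations (1 µM; 5 µM also used in Ba/F3-NRAS-G12D); cleaved PARP, cleaved caspase 3, bcl-2 and MCL1 detected by western blot with actin as loading control.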

The subject of test [4] is OCI-AML-3. Nature of the test: Induction of apoptosis in human OCI-AML3 cells harboring NRAS Q61L mutant assessed as decrease in mcl1 levels at 1 uM after 24 hrs by Western blot analysis. In kind it is functional, cell-based. The procedure, abridged:
as §1
Background: A western blot detects proteins with antibodies after separation by electrophoresis.

In test [5] the test system is BaF3. Nature of the test: Antileukemic activity against mouse BA/F3 cells harboring NRAS-G12D mutant allografted in immunodeficient mouse assessed as median survival time at 25 mg/kg/day, po qd administered on day 6 post implantation (reference value: 23 days). Format: functional.
Test [6] deals with T1, Mitogen-activated protein kinase kinase kinase kinase 2 (Homo sapiens) (UniProt Q12851).
T1 sequence (whole entry): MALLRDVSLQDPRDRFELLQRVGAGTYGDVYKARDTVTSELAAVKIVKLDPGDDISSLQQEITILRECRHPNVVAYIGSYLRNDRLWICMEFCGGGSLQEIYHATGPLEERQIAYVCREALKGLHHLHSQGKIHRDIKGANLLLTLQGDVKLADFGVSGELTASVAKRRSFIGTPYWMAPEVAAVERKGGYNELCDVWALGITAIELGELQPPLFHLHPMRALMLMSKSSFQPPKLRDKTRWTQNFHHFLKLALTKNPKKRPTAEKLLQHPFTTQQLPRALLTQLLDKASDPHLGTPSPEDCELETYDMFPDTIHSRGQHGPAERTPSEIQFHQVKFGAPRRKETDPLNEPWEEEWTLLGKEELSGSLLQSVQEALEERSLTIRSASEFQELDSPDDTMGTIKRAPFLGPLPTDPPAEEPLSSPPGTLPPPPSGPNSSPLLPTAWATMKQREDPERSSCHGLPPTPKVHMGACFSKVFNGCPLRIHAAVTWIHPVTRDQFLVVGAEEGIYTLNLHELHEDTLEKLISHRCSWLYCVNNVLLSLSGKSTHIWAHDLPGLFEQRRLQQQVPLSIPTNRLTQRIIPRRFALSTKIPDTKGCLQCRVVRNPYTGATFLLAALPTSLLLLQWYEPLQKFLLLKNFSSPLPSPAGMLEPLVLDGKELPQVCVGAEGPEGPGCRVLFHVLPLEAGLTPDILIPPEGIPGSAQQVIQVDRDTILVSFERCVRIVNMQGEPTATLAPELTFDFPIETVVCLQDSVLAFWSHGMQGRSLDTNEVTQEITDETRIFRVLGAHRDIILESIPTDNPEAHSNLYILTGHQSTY
Nature of the test: Inhibition of GCK in human OCI-AML3 cells harboring NRAS Q61L mutant assessed as reduction in p38 phosphorylation at Thr180/Tyr182 after 2 hrs by Western blot analysis. Format: cell-based. The method in brief:
(§2)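 Ba/F3-NRAS-G12D or OCI-AML3 cells exposed 2 h to compounds (1 µM, or a dose series in OCI-AML3); phospho-p70S6K1, phospho-AKT S473, phospho-JNK and phospho-p38 assessed by western blot, actin as loading control.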

For test [7], the system named is OCI-AML-3. Nature of the test: Induction of apoptosis in human OCI-AML3 cells harboring NRAS Q61L mutant assessed as increase in cleaved caspase-3 levels at 1 uM after 24 hrs by Western blot analysis. In kind it is functional, cell-based. The procedure, abridged:
as §1

For test [8], the target named is T2, Activated CDC42 kinase 1 (Homo sapiens, UniProt Q07912). As to conditions: 1 uM.
Test [9] concerns OCI-AML-3. Nature of the test: Cell cycle arrest in human OCI-AML3 cells harboring NRAS Q61L mutant assessed as accumulation at G0/G1 phase at 1 uM after 24 hrs by propidium iodide staining based FACS analysis. In kind it is functional. The procedure, abridged: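 OCI-AML3 cells treated 24 h at indicated concentrations, including 1 µM; cell-cycle phase distribution measured by flow cytometry after propidium iodide staining.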

The target of test [10] is Tyrosine-protein kinase Yes (Homo sapiens) (UniProt P07947). Nature of the test: Inhibition of human YES at 1 uM relative to control.
Test [11] concerns the target Tyrosine-protein kinase HCK (Homo sapiens) (UniProt P08631). Nature of the test: Inhibition of human HCK at 1 uM relative to control.
Test [12] addresses Proto-oncogene tyrosine-protein kinase Src (Homo sapiens) (UniProt P12931). As to conditions: 1 uM.
Test [13] deals with Fibroblast growth factor receptor 2 (Homo sapiens) (UniProt P21802). Nature of the test: Inhibition of human FGFR2 at 1 uM relative to control.
The target of test [14] is Ephrin type-B receptor 1 (Homo sapiens) (UniProt P54762). Nature of the test: Inhibition of human EphB1 at 1 uM relative to control.
The subject of test [15] is BaF3. Nature of the test: Induction of apoptosis in mouse BA/F3 cells expressing NRAS-G12D mutant assessed as increase in cleaved caspase-3 levels at 5 uM after 24 hrs by Western blot analysis. Format: functional, cell-based. The method in brief: as §1
The target in test [16] is T2, Activated CDC42 kinase 1. Nature of the test: Inhibition of ACK1 in human OCI-AML3 cells harboring NRAS Q61L mutant assessed as reduction in P70S6K1 phosphorylation at Thr421/Ser424 after 2 hrs by Western blot analysis. Format: cell-based. The procedure, abridged: as §2
The target in test [17] is Tyrosine-protein kinase JAK2 (Homo sapiens) (UniProt O60674). Nature of the test: Inhibition of human JAK2 at 1 uM relative to control.
The target in test [18] is Serine/threonine-protein kinase A-Raf (Homo sapiens) (UniProt P10398). Nature of the test: Inhibition of human ARAF at 1 uM relative to control.
The subject of test [19] is OCI-AML-3. Nature of the test: Induction of apoptosis in human OCI-AML3 cells harboring NRAS Q61L mutant assessed as increase in cleaved PARP levels at 1 uM after 24 hrs by Western blot analysis. In kind it is functional, cell-based. The method in brief: as §1
Test [20] addresses Serine/threonine-protein kinase B-raf (Homo sapiens) (UniProt P15056). Nature of the test: Inhibition of human BRAF at 1 uM relative to control.
Test [21] deals with T2, Activated CDC42 kinase 1. Nature of the test: Inhibition of ACK1 in human OCI-AML3 cells harboring NRAS Q61L mutant assessed as reduction in AKT phosphorylation at S473 after 2 hrs by Western blot analysis. Format: cell-based. The method in brief: as §2
For test [22], the system named is BaF3. Nature of the test: Induction of apoptosis in mouse BA/F3 cells expressing NRAS-G12D mutant assessed as increase in cleaved caspase-3 levels at 1 uM after 24 hrs by Western blot analysis. Format: functional, cell-based. The method in brief: as §1
Test [23] relates to BaF3. Nature of the test: Induction of apoptosis in mouse BA/F3 cells expressing NRAS-G12D mutant assessed as decrease in MCL1 levels at 1 uM after 24 hrs by Western blot analysis. In kind it is functional, cell-based. The method in brief:
as §1

Calls of active or inactive are those of the source. The calls are words filed in the database; no cut-off is given here.

Broadly, the inhibition is the share of the control response that was lost under treatment.

T2 sequence (Q07912 whole entry, looked up): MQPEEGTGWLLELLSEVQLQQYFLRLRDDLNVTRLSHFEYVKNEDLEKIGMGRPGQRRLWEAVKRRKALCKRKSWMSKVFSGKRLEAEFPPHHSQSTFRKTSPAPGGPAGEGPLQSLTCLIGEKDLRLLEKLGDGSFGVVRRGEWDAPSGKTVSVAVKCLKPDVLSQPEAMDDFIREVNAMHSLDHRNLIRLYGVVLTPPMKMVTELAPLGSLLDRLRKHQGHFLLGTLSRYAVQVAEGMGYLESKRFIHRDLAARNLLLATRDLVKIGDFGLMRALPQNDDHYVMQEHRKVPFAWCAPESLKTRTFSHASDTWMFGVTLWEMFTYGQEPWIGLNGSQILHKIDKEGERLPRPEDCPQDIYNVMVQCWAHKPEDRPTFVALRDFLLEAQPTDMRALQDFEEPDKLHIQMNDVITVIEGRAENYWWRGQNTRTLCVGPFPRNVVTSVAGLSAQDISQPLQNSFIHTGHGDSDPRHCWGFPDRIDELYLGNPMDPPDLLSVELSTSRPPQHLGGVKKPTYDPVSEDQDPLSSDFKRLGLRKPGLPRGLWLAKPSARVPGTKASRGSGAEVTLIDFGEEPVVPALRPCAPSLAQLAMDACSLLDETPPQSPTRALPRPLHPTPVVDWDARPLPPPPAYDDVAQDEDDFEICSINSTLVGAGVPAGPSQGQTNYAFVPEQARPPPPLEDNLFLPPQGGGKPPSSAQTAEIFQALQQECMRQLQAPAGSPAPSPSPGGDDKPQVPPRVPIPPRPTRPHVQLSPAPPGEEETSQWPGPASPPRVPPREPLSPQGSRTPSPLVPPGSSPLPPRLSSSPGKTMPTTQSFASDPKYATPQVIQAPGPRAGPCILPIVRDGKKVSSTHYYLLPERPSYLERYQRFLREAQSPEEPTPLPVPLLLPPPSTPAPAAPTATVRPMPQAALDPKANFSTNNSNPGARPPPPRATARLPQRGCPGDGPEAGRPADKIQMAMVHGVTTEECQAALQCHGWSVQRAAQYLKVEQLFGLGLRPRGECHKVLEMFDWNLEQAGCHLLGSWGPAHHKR
Tyrosine-protein kinase Blk (Homo sapiens), sequence (P51451 2-505 limits assumed): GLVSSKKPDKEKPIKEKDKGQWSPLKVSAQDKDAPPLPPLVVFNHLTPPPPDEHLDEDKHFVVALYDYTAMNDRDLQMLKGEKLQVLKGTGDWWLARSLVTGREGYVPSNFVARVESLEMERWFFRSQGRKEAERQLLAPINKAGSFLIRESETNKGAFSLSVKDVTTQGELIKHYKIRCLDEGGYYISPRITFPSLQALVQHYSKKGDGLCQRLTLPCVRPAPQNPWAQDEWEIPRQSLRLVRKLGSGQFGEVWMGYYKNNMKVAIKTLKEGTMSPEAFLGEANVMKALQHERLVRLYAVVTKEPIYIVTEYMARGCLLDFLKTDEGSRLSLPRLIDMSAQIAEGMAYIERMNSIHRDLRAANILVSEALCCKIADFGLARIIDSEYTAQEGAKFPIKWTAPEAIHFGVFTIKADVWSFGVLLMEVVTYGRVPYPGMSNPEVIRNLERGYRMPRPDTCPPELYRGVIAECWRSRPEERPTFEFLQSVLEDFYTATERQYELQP
Fibroblast growth factor receptor 2 (Homo sapiens), sequence (P21802 22-821 limits assumed): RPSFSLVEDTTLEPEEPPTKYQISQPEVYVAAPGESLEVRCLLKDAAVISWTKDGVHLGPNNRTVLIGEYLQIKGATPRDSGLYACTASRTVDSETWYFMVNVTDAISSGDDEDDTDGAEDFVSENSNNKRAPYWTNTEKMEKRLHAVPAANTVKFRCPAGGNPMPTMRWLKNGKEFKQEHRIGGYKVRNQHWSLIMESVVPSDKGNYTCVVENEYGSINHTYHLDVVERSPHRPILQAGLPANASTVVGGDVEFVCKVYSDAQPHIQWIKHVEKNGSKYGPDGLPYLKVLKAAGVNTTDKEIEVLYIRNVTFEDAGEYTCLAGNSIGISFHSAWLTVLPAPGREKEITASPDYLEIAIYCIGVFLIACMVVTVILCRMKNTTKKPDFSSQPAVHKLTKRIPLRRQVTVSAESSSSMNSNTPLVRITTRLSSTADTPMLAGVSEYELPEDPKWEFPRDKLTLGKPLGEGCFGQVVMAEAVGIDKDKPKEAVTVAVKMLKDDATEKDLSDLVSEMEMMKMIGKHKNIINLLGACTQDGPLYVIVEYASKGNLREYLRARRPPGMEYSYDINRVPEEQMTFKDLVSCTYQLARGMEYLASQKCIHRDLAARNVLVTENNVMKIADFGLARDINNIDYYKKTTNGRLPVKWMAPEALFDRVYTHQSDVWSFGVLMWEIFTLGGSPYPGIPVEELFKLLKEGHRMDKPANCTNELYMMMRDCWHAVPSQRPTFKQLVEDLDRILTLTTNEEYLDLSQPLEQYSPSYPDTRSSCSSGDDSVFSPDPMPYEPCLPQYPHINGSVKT
Ephrin type-B receptor 1 (Homo sapiens), sequence (P54762 whole entry): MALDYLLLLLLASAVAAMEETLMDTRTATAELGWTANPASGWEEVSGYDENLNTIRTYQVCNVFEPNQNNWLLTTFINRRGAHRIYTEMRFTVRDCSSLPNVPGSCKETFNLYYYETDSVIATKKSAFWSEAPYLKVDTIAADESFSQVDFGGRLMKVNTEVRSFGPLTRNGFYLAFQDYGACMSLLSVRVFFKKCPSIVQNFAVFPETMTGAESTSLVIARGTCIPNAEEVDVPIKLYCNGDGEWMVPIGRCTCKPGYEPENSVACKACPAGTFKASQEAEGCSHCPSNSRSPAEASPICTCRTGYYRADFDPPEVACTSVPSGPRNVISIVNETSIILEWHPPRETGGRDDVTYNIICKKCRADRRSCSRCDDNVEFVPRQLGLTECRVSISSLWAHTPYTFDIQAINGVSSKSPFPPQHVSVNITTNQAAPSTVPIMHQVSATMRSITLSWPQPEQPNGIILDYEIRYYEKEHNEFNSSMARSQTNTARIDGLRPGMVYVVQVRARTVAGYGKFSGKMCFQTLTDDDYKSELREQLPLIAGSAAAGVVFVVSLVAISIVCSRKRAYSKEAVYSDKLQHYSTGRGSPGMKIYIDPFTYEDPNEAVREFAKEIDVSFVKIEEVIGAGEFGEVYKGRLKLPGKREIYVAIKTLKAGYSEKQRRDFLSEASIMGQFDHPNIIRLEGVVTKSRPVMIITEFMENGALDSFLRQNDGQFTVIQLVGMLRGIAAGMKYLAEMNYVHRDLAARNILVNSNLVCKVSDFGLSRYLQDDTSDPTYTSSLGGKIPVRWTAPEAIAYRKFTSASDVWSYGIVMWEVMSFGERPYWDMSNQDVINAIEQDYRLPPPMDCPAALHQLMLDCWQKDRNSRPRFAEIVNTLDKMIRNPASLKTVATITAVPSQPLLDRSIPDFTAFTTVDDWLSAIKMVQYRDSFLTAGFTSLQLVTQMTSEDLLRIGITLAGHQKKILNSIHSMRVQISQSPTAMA
Tyrosine-protein kinase Yes (Homo sapiens), sequence (P07947 2-543 limits assumed): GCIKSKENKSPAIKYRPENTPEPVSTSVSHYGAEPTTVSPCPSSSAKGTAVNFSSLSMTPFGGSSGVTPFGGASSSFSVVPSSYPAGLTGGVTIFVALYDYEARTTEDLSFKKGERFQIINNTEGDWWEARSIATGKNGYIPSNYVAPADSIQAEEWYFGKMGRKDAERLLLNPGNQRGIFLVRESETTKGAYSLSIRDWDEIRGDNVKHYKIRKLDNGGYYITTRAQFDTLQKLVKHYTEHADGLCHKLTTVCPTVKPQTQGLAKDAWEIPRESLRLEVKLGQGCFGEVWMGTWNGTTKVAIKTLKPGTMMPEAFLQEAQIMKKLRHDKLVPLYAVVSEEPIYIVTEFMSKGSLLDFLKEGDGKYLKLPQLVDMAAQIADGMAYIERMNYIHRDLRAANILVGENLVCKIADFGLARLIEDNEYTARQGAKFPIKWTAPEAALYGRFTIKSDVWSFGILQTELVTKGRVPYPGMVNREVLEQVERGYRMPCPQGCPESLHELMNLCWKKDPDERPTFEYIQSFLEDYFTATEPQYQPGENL
Tyrosine-protein kinase JAK2 (Homo sapiens), sequence (O60674 whole entry): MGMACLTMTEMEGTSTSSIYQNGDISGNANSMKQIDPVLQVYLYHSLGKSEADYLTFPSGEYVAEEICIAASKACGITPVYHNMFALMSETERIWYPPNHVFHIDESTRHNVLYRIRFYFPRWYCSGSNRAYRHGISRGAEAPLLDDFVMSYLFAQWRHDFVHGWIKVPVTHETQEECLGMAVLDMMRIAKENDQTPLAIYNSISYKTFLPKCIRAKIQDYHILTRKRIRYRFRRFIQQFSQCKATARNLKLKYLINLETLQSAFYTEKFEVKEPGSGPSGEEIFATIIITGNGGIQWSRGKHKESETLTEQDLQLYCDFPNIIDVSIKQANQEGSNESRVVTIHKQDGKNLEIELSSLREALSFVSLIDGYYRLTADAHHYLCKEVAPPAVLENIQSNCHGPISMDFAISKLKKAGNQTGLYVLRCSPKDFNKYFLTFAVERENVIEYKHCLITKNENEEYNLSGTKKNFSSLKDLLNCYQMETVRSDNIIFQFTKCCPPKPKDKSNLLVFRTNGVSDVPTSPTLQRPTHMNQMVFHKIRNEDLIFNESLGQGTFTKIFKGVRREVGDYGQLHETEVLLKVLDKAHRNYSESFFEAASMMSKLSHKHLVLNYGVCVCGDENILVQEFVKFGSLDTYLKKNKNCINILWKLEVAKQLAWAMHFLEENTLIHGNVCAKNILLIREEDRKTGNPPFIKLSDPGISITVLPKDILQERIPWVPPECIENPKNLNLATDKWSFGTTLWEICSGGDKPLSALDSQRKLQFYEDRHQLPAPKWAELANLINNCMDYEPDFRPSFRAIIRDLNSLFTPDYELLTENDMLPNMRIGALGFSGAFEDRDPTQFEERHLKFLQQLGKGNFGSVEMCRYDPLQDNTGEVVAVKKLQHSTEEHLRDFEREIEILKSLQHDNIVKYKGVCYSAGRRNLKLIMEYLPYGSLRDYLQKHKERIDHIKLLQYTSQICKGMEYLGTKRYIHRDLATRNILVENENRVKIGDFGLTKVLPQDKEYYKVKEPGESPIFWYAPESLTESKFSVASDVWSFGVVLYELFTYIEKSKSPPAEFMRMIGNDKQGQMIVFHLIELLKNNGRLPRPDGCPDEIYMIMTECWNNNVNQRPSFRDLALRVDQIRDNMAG

Turning to `Cc1ccc(NC(=O)c2cccc(C(F)(F)F)c2)cc1N1Cc2cnc(N)nc2N(C)C1=O`, the inhibition in [1] is 95.9%; in [6], “Dose-dependent effect”; in test [8], 100%; in [10], 99.7%; in test [11], 98.9%; in test [12], 100%. The inhibition was 93.5% in [13]; 96.9% in test [14]; “Dose-dependent effect” in test [16]; 94.4% in test [17]; 99% in test [18]; 99.1% in [20]. For the same molecule, in [21], the inhibition entry is “Dose-dependent effect”. In addition, the Activity in test [2] was 15 - 30%. Also, the outcome in [3], in test [4], in [7], in test [9], in test [15] and in test [19] was Active. Also, the MSD in test [5] turned out to be 35 days.
Turning to `CC(=O)N1CCN(c2ccc(Nc3ncc4c(n3)N(C)C(=O)N(c3cc(NC(=O)c5cccc(C(F)(F)F)c5)ccc3C)C4)cn2)CC1`, the Activity in [2] is given as 15 - 30%. For the same molecule, the result in test [3], in test [4], in test [22], in test [7], in test [9] and in test [23] was Active. Moreover, the result in test [19] was Active. For the same molecule, the inhibition result in test [6], in test [16] and in test [21] was “Dose-dependent effect” each time.
